Results taken from ChEMBL document CHEMBL1152409, “Constituents of the moss Polytrichum commune” (J Nat Prod, 2009).

Tests used:
Assay type in all cases: functional, cell-based
[1] = Cytotoxicity against human cells 6T-CEM after 24 hrs by MTT assay
How it was run: (§1)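 Cell lines from ATCC were seeded at 3000 cells per well and exposed to a range of compound concentrations 24 h after seeding. Treatment lasted 24 h. MTT was then added and plates were incubated for a further 24 h. Viability was read as absorbance at 570 nm, and IC50 was determined.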

LoVo = test: Cytotoxicity against human LoVo cells after 24 hrs by MTT assay; how it was run: as §1
MDA-MB-435 = test: Cytotoxicity against human MDA-MB-435 cells after 24 hrs by MTT assay; details: MDA-MB-435, 24 h; how it was run: as §1
A549 = test: Cytotoxicity against human A549 cells after 24 hrs by MTT assay; details: A549, 24 h; how it was run: as §1
HepG2 = test: Cytotoxicity against human HepG2 cells after 24 hrs by MTT assay; details: HepG2, 24 h; how it was run: as §1

Measured: IC50

O=C1C[C@@H](c2ccccc2)Oc2cc(O)cc(/C=C\c3ccccc3)c21 [COMMUNIN A]
> 5 µg/mL: all assays above

O=C1C[C@@H](c2ccccc2)Oc2cc(O)cc(/C=C/c3ccccc3)c21 [COMMUNIN B]
> 5 µg/mL: all assays above

O=C1C[C@@H]2c3ccccc3O[C@H]3c4ccc(O)cc4-c4c(O)cc(O)c1c4[C@H]23 [OHIOENSIN H]
> 5 µg/mL: all assays above
